# Shown are actives, neighbours in structure and some others; about 6.1% of the full set was active somewhere.
# BB579 growth dn – growth inhibitors of yeast BB579 in restrictive medium, primary screen, yeast lifespan-shortening project, S. cerevisiae; inhibition, % at 10 µM; AID 804, 2007; hit rate 0.51% among 140,000; OD615, 48 h;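 active means inhibition above a set limit, 3 SD over the mean compound inhibition, cut at about 44% in these data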
#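 System: Saccharomyces cerevisiae DeaD strain BB579, replicative lifespan model yeast | Buffer or medium: Restrictive glucose-based CSMM-D medium | Times: 4 h preincubation and 48 h exposure at 30 °C | Detection: OD615 turbidity measurement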
# Yeast lifespan up – compounds extending yeast replicative lifespan, primary screen, S. cerevisiae, OD615; AID 775, 2007; hit rate 0.68% among 130,000; inhibition of the nicotinamide effect, % at 10 µM; S. cerevisiae growth with nicotinamide; deaD strain in restrictive glucose medium;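 active means inhibition above a set limit, placed 3 SD over the median of all compounds, cut at about 26% in these data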;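 further: 0% = nicotinamide-treated wells and 100% = cells grown without nicotinamide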
#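 System: DeaD-strain S. cerevisiae / Buffer or medium: CSMM-D, restrictive glucose (dextrose) synthetic minimal medium / Probe or stimulus: nicotinamide, 1.5 mM, co-present with compound / Compound: one concentration, 10 µM, DMSO 0.25% / Incubation: 48 h compound exposure at 30 °C, humidified / Technique: optical density (absorbance) at 615 nm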
# RAM inhibit – inhibitors of the yeast RAM network, primary screen, dse1pr::URA3 reporter, 5-FOA selection. inhibition, % at 50 µM. hit rate 1.8% among 190,000. S. cerevisiae dse1pr::URA3 reporter, 5-FOA growth OD615, 2 d; analog-sensitive cbk1-as2 kinase mutant strain;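 active means inhibition above a set limit, 3 SD over mean compound inhibition, cut at about 8.4% in these data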;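 further: 0% = DMSO-only wells with no growth and 100% = 10 µM 1-NA-PP1 full growth; inhibition rescues growth on 5-FOA so higher OD means more RAM inhibition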
# DAT uptake mod – changed hDAT dopamine uptake under cocaine IC80, either direction, primary screen, cocaine antagonist project, cell-based, LLC-PK1 hDAT, [14C]-dopamine uptake, MLSMR; Sodium-dependent dopamine transporter (Homo sapiens), Q01959; LLC-PK1 hDAT cells, [14C]-dopamine uptake with cocaine IC80; actives deviate in either direction; B-score at 10 µM; hit rate 1.3% among 110,000; AID 449768, 2010;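 active means Z score or B-score, a plate-position-corrected score, falls beyond the plate's 99.7% confidence bounds, in either direction; inactive means both scores lie inside the 99.7% bounds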;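 further: scored against the spread of the other compound wells on the same plate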
# Target sequence (Q01959 whole entry, looked up): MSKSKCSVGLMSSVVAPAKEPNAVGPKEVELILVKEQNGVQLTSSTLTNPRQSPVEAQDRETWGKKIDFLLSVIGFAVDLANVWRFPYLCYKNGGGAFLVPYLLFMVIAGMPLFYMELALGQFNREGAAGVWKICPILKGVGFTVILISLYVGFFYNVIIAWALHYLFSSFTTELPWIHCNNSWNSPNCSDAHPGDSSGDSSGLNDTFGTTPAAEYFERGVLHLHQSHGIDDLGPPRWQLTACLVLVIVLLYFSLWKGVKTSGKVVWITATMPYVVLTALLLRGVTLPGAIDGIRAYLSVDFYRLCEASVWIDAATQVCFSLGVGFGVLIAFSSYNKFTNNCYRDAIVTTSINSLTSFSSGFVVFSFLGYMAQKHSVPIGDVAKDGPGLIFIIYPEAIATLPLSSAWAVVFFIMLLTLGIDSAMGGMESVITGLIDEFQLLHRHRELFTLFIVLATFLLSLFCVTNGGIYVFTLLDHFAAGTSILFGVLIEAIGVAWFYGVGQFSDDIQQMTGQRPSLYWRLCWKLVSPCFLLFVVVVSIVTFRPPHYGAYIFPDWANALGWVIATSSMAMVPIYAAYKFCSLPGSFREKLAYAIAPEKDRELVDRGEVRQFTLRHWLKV
# Measles CPE – compounds protecting cells from measles virus cytopathic effect, primary screen, measles RdRp inhibitor project, single point, MLSMR library, absorbance; Measles virus-infected cells, CPE protection; protection (pct of control), % at 4 µM; hit rate 1.5% among 140,000; AID 841, 2007; in the data active means protection mostly above about 24%, no sharp cut-off; inactive means mostly below about 26%
# WT yeast gro inh – growth inhibition of WT strain, primary screen, mitochondrial fusion inhibitor project, WT and mutant strains, chemical genetic | AID 1362, 2008 | hit rate 2.1% among 190,000 | inhibition, % at 10 µM | mitochondrial fusion phenotypic screen; in the data active means inhibition above about 58%; tested in S. cerevisiae
# RAM efflux-def – 5-FOA growth of efflux-deficient control yeast, dose response, counter-screen for RAM network inhibitor project, S. cerevisiae, OD615 | shares compounds with RAM inhibit | S. cerevisiae efflux-deficient reporter strain, 5-FOA growth OD615, 2 days | max inhibition, % | 1,200 tested, under 10 active; call rule not given here;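 further: plate controls were vehicle for no effect and reference inhibitor for full effect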
# The depositor's hits bear a star; nt = not tested or not shown.
SMILES,BB579 growth dn,Yeast lifespan up,RAM inhibit,DAT uptake mod,Measles CPE,WT yeast gro inh,RAM efflux-def
CNS(=O)(=O)c1cccc(C(=O)OCC(=O)c2cc(C)n(-c3ccc4c(c3)OCO4)c2C)c1,-36,-3,4,-0.67,9,25,nt
COc1ccc(-c2c/c(=N\c3nc(-c4ccccc4)c(C)s3)c3ccccc3o2)cc1O,-33,-4,11*,-0.98,3,-9,2
COc1ccc(CNCC(O)(c2ccc(F)cc2)c2ccc(F)cc2)cc1,nt,nt,1,nt,nt,13,nt
CCOC(=O)c1c(C)[nH]c(C(=O)C(C)Sc2ccc(Cl)cc2)c1C (stereo not given),-69,-17,12*,0.66,3,-4,3
CCOC(=O)c1ccc(NC(=O)COC(=O)c2cccc(Oc3ccccc3)c2)cc1,-50,8,12*,nt,4,18,3
O=C(Nc1ccccc1C(=O)NC(Cc1c[nH]c2ccccc12)C(=O)O)c1ccco1 (stereo not given),-12,-11,2,-0.4,5,1,nt
COc1ccc([N+](=O)[O-])cc1NC(=O)C(C)OC(=O)/C=C/c1ccco1 (stereo not given),-70,-7,3,nt,2,-17,nt
COCC(C)NC(=O)/C(=C/c1ccccc1)c1ccccc1 (stereo not given),nt,nt,2,nt,nt,-5,nt
CCCOc1cccc(C(=O)NC(=S)Nc2cccc(C(F)(F)F)c2)c1,-20,-9,12*,0.13,17,17,3
O=c1cc(CSc2nnnn2-c2ccccc2)nc2scc(-c3ccccc3)n12,10,-7,1,0.11,6,-22,nt
Cc1ccc(-n2ncc3c(SCc4ccccc4)ncnc32)cc1,-43,8,12*,nt,35*,52,3
CCN(CC)C(=O)CSc1nnc(COc2cccc(C)c2)n1C,nt,nt,0,nt,nt,-6,nt
O=C(COC(=O)C1CC1)NCc1ccccc1Cl,-26,-10,1,-2.4,14,-2,nt
CC1(C)C(C=C(Cl)Cl)C1C(=O)Nc1ccc([N+](=O)[O-])cc1 (stereo not given),54*,-4,11*,nt,11,73,2
CC(C)CCOc1ncnc2c1sc1nc3c(cc12)CSC(C)(C)C3,-4,nt,13*,-0.086,10,18,3
Cc1cc([N+](=O)[O-])cc2c1NC(=O)C2(O)N1CCCCCC1 (stereo not given),2,-3,1,nt,21,13,nt
Cc1cc(C)n2nc(SCc3cc(=O)oc4ccc5ccccc5c34)nc2n1,-16,-14,3,nt,8,16,nt
CCCCCCCCC(=O)NNC(=O)c1c(O)c2ccccc2n(CC)c1=O,nt,nt,13*,nt,nt,1,1
CCOC(=O)c1c(C)[nH]c(C)c1C(=O)COC(=O)/C=C/c1cccc(C(F)(F)F)c1,-7,-1,23*,nt,6,58*,3
O=C(NCCOC(=O)C1COc2ccccc2O1)c1cccnc1 (stereo not given),-22,-4,2,-0.33,5,-11,nt
COc1ccc(NC(=O)CCSCCc2ccccn2)cc1OC,nt,nt,1,nt,nt,-2,nt
COc1ccccc1OCC(=O)Nc1ccc(-c2nnc(-c3ccco3)o2)cc1,nt,nt,12*,nt,nt,-8,2
O=C(CSCc1nc2c(nnn2Cc2ccc(F)cc2)c(=O)[nH]1)Nc1cccc(C(F)(F)F)c1,nt,nt,16*,nt,nt,-3,1
C=CCn1c(COc2ccc3c(c2)CCCC3)nnc1SCC(=O)Nc1cccc(SC)c1,-17,-9,15*,0.31,10,39,4
CCNC(=S)N/N=C/c1ccc(F)cc1,nt,nt,1,nt,nt,10,nt
SMILES,BB579 growth dn,Yeast lifespan up,RAM inhibit,DAT uptake mod,Measles CPE,WT yeast gro inh,RAM efflux-def
Nc1ccc(Nc2ccccc2)c(Cl)c1,-37,-8,3,-1.1,20,13,nt
O=C(NNc1cc(Br)c(O)c(Br)c1)c1ccccc1,nt,nt,2,nt,nt,2,nt
C[n+]1ccccc1COc1ccc(C(C)(C)C)cc1,-14,2,-1,nt,5,-1,nt
Cc1cccc(N2CCN(Cc3nc(-c4cccc(Oc5ccccc5)c4)oc3C)CC2)n1,nt,nt,1,nt,nt,34,nt
COc1ccc(OCCNC(=O)c2cccc(Oc3ccc(C(F)(F)F)cc3[N+](=O)[O-])c2)cc1,-12,4,14*,nt,5,6,2
COc1ccc(CCNC(=O)C2CCN(S(C)(=O)=O)CC2)cc1OC,10,-25,0,-0.55,3,42,nt
COC(=O)[C@@H]1CC[C@H](C)[C@@H](c2ccc(C)cc2)N1C(=O)c1ccc(/C=N/OC[C@@H](O)COCc2ccco2)cc1,-26,5,15*,nt,3,26,2
CC(C)c1cc(N2CCN(C(=O)c3ccco3)CC2)n2c(nc3ccccc32)c1C#N,10,-4,5,0.1,16,14,nt
CN(c1cccc(NC(=O)CN(c2ccc(F)cc2)S(C)(=O)=O)c1)S(C)(=O)=O,nt,nt,13*,nt,nt,7,3
Cc1cc(C)c(Nc2cc(S(=O)(=O)O)c(N)c3c2C(=O)c2ccccc2C3=O)c(C)c1,-71,35*,26*,nt,7,46,15
CC(C)OCCCNC(=O)c1c(N)n(/N=C/c2ccccn2)c2nc3ccccc3nc12,-13,-10,12*,-0.4,3,5,8
O=C(NCCOc1ccccc1)c1cc(C(=O)NCCOc2ccccc2)cc([N+](=O)[O-])c1,-67,0,14*,nt,3,9,3
COc1cc(NC(=O)c2ccc3c(c2)OCO3)c2ncccc2c1,-4,-8,12*,-1.7,4,-48,6
CC(CCc1ccco1)NC(=O)c1cccc2c1C(=O)N(C1CCCCC1)C2 (stereo not given),nt,nt,12*,nt,nt,60*,1
Nc1nc(COc2ccc(F)cc2Cl)nc(N2CCCCC2)n1,nt,nt,1,nt,nt,8,nt
COc1ccc(CCNC(=O)/C(C#N)=C/c2cccc(OCc3ccccc3)c2)cc1OC,-11,2,14*,nt,6,32,2
O=C(/C=C/c1ccccc1)N1CCN(c2cccc(Cl)n2)CC1,-36,-6,12*,0.23,3,13,4
O=C(/C=C/c1ccc(Cl)cc1Cl)NCCSCc1ccccc1,-38,-2,16*,nt,5,59*,4

# Compound activity (PubChem BioAssay)
